Data as given in ChEMBL document CHEMBL1833924, “HLE-inhibitory alkaloids with a polyketide skeleton from the marine-derived fungus Coniothyrium cereale” (J Nat Prod, 2011).
The source made the active and inactive calls. The rule behind the calls is not given here.

How the values were obtained:
Neutrophil elastase = target: T1, Neutrophil elastase (Homo sapiens, UniProt P08246); test: Inhibition of human leukocyte elastase using MeOSuc-Ala-Ala-Pro-Val-para-nitroanilide chromogenic substrate after 10 mins spectrophotometrically
T1 sequence (P08246 whole entry): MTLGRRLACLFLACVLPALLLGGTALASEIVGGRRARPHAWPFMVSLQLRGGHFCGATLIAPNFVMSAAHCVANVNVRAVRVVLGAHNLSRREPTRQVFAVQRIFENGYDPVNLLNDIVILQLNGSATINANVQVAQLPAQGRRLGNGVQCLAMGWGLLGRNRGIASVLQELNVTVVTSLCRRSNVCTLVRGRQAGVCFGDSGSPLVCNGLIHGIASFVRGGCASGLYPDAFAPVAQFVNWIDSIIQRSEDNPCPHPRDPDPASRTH
In short: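 Human leukocyte elastase enzyme inhibition assay; IC50 (μM) determined and reported as mean ± spread.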

L929 [1] = test: Cytotoxicity against mouse L929 cells at 60 uL after 5 days by MTT assay; assay type: cell-based; conditions: l929, 120 h
Mycolicibacterium phlei [2] = test: Antibacterial activity against Mycobacterium phlei at 20 uL after 24 hrs by agar diffusion assay; assay type: functional, organism-based
Staphylococcus aureus [3] = test: Antibacterial activity against Staphylococcus aureus at 20 uL after 24 hrs by agar diffusion assay; assay type: functional, organism-based
[4] = Inhibition of bovine Chymotrypsin; set-up: species or system Bos taurus
[5] = Inhibition of bovine trypsin; set-up: species or system Bos taurus
Prothrombin = Prothrombin (Homo sapiens, UniProt P00734); test: Inhibition of human thrombin
Papain = target: T2, Papain (Carica papaya, UniProt P00784); test: Inhibition of Carica papaya papain
T2 sequence (P00784 whole entry): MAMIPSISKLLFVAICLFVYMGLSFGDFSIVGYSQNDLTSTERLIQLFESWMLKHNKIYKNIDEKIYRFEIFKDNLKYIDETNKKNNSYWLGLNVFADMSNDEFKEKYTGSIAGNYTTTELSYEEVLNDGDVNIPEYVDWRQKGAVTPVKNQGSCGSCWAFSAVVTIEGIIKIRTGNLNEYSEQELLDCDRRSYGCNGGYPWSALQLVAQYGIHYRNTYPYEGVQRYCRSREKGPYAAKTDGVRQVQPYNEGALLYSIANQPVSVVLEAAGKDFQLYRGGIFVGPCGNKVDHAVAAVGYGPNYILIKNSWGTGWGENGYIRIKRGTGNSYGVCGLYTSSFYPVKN

[6] = Inhibition of porcine cholesterol esterase; set-up: species or system Sus scrofa
Acetylcholinesterase = Acetylcholinesterase (Electrophorus electricus, UniProt O42275); test: Inhibition of electric eel AChE
Escherichia coli [7] = test: Antibacterial activity against Escherichia coli at 20 ug/disk after 24 hrs by agar diffusion assay
L929 [8] = test: Cytotoxicity against mouse L929 cells after 5 days by MTT assay; assay type: cell-based; conditions: L929, 120 h
In short: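 MTT viability assay run on mouse fibroblast cells; result expressed as IC50 (μM).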

Mycolicibacterium phlei [9] = test: Antibacterial activity against Mycobacterium phlei assessed as zone of inhibition at 20 ug/disk after 24 hrs by agar diffusion assay; assay type: functional; conditions: read-out: DIZ
In short: (§1)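 Paper discs loaded at 20 μg/disk were placed on agar seeded with each bacterium (Mycobacterium phlei, Staphylococcus aureus or Escherichia coli). Read-out was the diameter of the inhibition zone, recorded in mm.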

Staphylococcus aureus [10] = test: Antibacterial activity against Staphylococcus aureus assessed as zone of inhibition at 20 ug/disk after 24 hrs by agar diffusion assay; assay type: functional; conditions: read-out: DIZ; in short: as §1
Escherichia coli [11] = test: Antibacterial activity against Escherichia coli assessed as zone of inhibition at 20 ug/disk after 24 hrs by agar diffusion assay; assay type: functional; conditions: read-out: DIZ; in short: as §1

Acetylcholinesterase, sequence (O42275 whole entry, the tested form may be a part): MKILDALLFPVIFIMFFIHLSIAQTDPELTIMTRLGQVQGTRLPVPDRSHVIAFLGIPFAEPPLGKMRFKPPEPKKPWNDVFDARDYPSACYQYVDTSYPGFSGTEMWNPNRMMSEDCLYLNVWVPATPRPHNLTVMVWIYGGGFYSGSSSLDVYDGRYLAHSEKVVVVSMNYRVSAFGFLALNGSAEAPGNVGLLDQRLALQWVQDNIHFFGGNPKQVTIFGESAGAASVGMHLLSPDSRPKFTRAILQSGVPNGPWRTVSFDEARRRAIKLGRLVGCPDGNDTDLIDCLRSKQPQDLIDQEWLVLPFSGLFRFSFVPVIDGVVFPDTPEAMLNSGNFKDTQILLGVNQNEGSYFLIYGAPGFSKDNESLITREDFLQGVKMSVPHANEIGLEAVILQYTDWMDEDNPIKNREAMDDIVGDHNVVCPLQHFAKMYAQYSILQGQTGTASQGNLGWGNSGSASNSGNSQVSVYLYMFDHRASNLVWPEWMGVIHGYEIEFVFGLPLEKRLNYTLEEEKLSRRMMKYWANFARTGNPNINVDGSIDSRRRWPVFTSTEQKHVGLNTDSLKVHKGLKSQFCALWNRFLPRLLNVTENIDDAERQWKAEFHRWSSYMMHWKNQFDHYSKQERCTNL

Question: For C[C@@H]1OC2=C(C(=O)C(=N)c3c(O)c(O)cc(C=O)c32)C1(C)C, which IC50 (Neutrophil elastase) is on record?
Answer: The IC50 was 3.01 µM.

Question: And the Activity (L929 [1])?
Answer: The Activity was “Non-toxic”.

Question: And the Activity (Mycolicibacterium phlei [2])?
Answer: The Activity was “inactive”.

Question: What about the Activity (Staphylococcus aureus [3]) of the same molecule?
Answer: Its Activity is “inactive”.

Question: What about the IC50 [4] of the same molecule?
Answer: Its IC50 is > 50 µM.

Question: What about the IC50 [5] of the same molecule?
Answer: Its IC50 is > 50 µM.

Question: What about the IC50 (Prothrombin) of the same molecule?
Answer: Its IC50 is > 50 µM.

Question: What about the IC50 (Papain) of the same molecule?
Answer: Its IC50 is > 50 µM.

Question: What about the IC50 [6] of the same molecule?
Answer: The IC50 was > 50 µM.

Question: What about the IC50 (Acetylcholinesterase) of the same molecule?
Answer: The IC50 was > 50 µM.

Question: What about the Activity (Escherichia coli [7]) of the same molecule?
Answer: Its Activity is “inactive”.

Question: With Cc1cc(O)cc2c1C1=C(C(=O)C2=O)C(C)(C)[C@H](C)O1 as the molecule, how does the IC50 (Neutrophil elastase) read?
Answer: The IC50 was > 20 µM.

Question: And the IC50 (L929 [8])?
Answer: Its IC50 is 7.5 µM.

Question: What about the zone of inhibition at 20 µg/disc (Mycolicibacterium phlei [9]) of the same molecule?
Answer: Its zone of inhibition at 20 µg/disc is 18 mm.

Question: And the zone of inhibition at 20 µg/disc (Staphylococcus aureus [10])?
Answer: The zone of inhibition at 20 µg/disc was 14 mm.

Question: What about the zone of inhibition at 20 µg/disc (Escherichia coli [11]) of the same molecule?
Answer: The zone of inhibition at 20 µg/disc was 12 mm.

Question: And the IC50 [4]?
Answer: Its IC50 is > 50 µM.

Question: What about the IC50 [5] of the same molecule?
Answer: Its IC50 is > 50 µM.

Question: What about the IC50 (Prothrombin) of the same molecule?
Answer: The IC50 was > 50 µM.

Question: What about the IC50 (Papain) of the same molecule?
Answer: Its IC50 is > 50 µM.

Question: And the IC50 [6]?
Answer: The IC50 was > 50 µM.

Question: And the IC50 (Acetylcholinesterase)?
Answer: Its IC50 is > 50 µM.

Question: With Cc1cc(O)c2c3c(c(O)c4c(c13)O[C@@H](C)C4(C)C)NC2=O as the molecule, how does the IC50 (Neutrophil elastase) read?
Answer: The IC50 was 9.28 µM.

Question: And the Activity (L929 [1])?
Answer: The Activity was “Non-toxic”.

Question: And the Activity (Mycolicibacterium phlei [2])?
Answer: Its Activity is “inactive”.

Question: And the Activity (Staphylococcus aureus [3])?
Answer: The Activity was “inactive”.

Question: And the IC50 [4]?
Answer: Its IC50 is > 50 µM.

Question: What about the IC50 [5] of the same molecule?
Answer: The IC50 was > 50 µM.

Question: What about the IC50 (Prothrombin) of the same molecule?
Answer: The IC50 was > 50 µM.

Question: And the IC50 (Papain)?
Answer: Its IC50 is > 50 µM.

Question: And the IC50 [6]?
Answer: Its IC50 is > 50 µM.

Question: What about the IC50 (Acetylcholinesterase) of the same molecule?
Answer: Its IC50 is > 50 µM.

Question: And the Activity (Escherichia coli [7])?
Answer: The Activity was “inactive”.
